This is an account of results in ChEMBL document CHEMBL5620388, “Quinolone analogues of benzothiazinone: Synthesis, antitubercular structure-activity relationship and ADME profiling” (Eur J Med Chem, 2023).

Structures are written as SMILES. Converted amounts (≈) assume the structure as drawn. Bounds are passed on as bounds.

Series [1] concerns Mycobacterium tuberculosis. The experiment in a line: Antimicrobial activity against Mycobacterium tuberculosis H37Rv expressing GFP supplemented with casitone/glucose/tyloxapol assessed as reduction in bacterial growth measured on day 14. Particulars: 336 h, time 14 day. The format is functional. The essentials:
(§1)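 Line 1 medium is 7H9 with ADC and 0.05% Tween80. Line 2 medium is 7H9 with 0.03% casitone, 0.4% glucose and 0.05% tyloxapol. Incubated at 37 °C, 5% CO2, humidified. Fluorescence (ex 485/em 520) read at day 14 and normalised to rifampicin (2× MIC) and 5% DMSO controls. MIC90 is the lowest concentration giving >90% inhibition.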

Series [2] has as its system Mycobacterium tuberculosis. The experiment in a line: Antimicrobial activity against Mycobacterium tuberculosis H37Rv expressing GFP supplemented with albumin/dextrose/catalase/glucose/tween80 assessed as reduction in bacterial growth measured on day 14. The format is functional. The note with it: 336 h, time 14 day. The method in brief: as §1
Series [3] concerns Mycobacterium tuberculosis. The experiment in a line: Antitubercular activity against Mycobacterium tuberculosis H37Rv assessed as reduction in microbial growth measured for 14 days. The format is functional. The note with it: 336 h, time 14 day. The essentials: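 Strains were H37Rv, the fluoroquinolone-resistant GyrA G88C mutant, and the dprE1 P116S and C387S mutants. All were cultured in standard Middlebrook 7H9 with ADC supplement.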

Series [4] can be described thus: Cytotoxicity against HEK293 cells assessed as reduction in cell viability incubated for 20 hrs by resazurin staining based assay. In kind it is toxicity. The note with it: human. The method in brief:
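HEK-293 cells grown in DMEM with 10% FBS, seeded at 5×10^3 cells/well into compound-containing plates, 20 h at 37 °C, 5% CO₂. Resazurin added for a further 3 h, fluorescence read at ex 560/em 590 nm. CC₅₀ from sigmoidal dose-response fit (variable top, bottom, slope) of inhibition vs log concentration. Highest concentration tested 32 µg/mL.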
(In general: Resazurin is reduced to fluorescent resorufin, in cell work by metabolically active cells.)

Series [5] can be described thus: Aqueous solubility of compound in PBS at pH6.5 incubated for 24 hrs by shake-flask method. In kind it is physicochemical. The note with it: pH 6.5. The method in brief:
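Miniaturised shake-flask, 96-well: 4 µL of 10 mM DMSO stock dried down, then phosphate-buffered saline pH 6.5 added; shaken 24 h at 25 °C, centrifuged 3500 g for 15 min. Supernatant quantified by HPLC-DAD against a 10–220 µM calibration curve prepared in DMSO.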

The nature of series [6]: Lipophilicity, log P of the compound in octanol/buffer incubated for 2 hrs under shaking condition by shake flask based HPLC-UV method. The format is physicochemical. The method in brief: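 LogD at pH 7.4 by miniaturised shake-flask in deep-well plates. Compound partitioned between equal volumes of 1-octanol and PBS pH 7.4, shaken vigorously 2 h at 25 °C. Phases separated, each analysed by HPLC-UV with diode array detection. LogD calculated from peak areas in octanol and buffer.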

Series [7] is described as follows: Metabolic stability in human liver microsome assessed as parent compound remaining after 30 mins by LC-MS/MS analysis. In kind it is ADME. Particulars: liver microsomes, read-out: Stability. The essentials: (§2)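 Compound at 1 µM incubated with liver microsomes at 0.4 mg/mL, 37 °C for 30 min. Human microsomes were mixed gender, rat were male IGS, mouse were male CD1. Quenched with ice-cold acetonitrile containing internal standard and centrifuged. Parent disappearance measured by LC-MS/MS, with half-life and clearance from standard equations.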
In general terms: Liver microsomes are a subcellular fraction often used to study metabolism.

Series [8] in a line: Metabolic stability in rat liver microsome assessed as parent compound remaining after 30 mins by LC-MS/MS analysis. In kind it is ADME. The note with it: liver microsomes, read-out: Stability. The method in brief: as §2
The nature of series [9]: Metabolic stability in CD-1 mouse liver microsome assessed as parent compound remaining after 30 mins by LC-MS/MS analysis. Particulars: liver microsomes, read-out: Stability. The format is ADME. The essentials:
as §2

The nature of series [10]: Metabolic stability in human liver microsome assessed as intrinsic clearance measured for 30 mins by LC-MS/MS analysis. The format is ADME. The note with it: liver microsomes, read-out: CLH. The essentials:
as §2

Series [11] in a line: Metabolic stability in rat liver microsome assessed as intrinsic clearance measured for 30 mins by LC-MS/MS analysis. In kind it is ADME. Particulars: liver microsomes, read-out: CLH. The method in brief: as §2
Series [12] can be described thus: Metabolic stability in CD-1 mouse liver microsome assessed as intrinsic clearance measured for 30 mins by LC-MS/MS analysis. In kind it is ADME. Particulars: liver microsomes, read-out: CLH. The method in brief: as §2

The MIC90 is an inhibitory concentration at the 90% level, which refers to growth in some studies and to a panel of isolates in others. Broadly, the CC50 is the concentration that lowers cell viability or growth by half. For orientation: thermodynamic solubility means the concentration in solution at equilibrium with solid. Usually logD stands for the decadic logarithm of the distribution of all forms, ionised or not, between an organic phase and buffer at a given pH. Lower therefore signals lower lipophilicity. In general, logP refers to a log measure of how a compound divides between an organic and an aqueous phase. Higher therefore signals a more lipophilic compound.

`O=C(O)c1c[nH]c2c([N+](=O)[O-])cc(C(F)(F)F)cc2c1=O`: the figures for the MIC90 in series [1] and in series [2] were 62.5 µM (≈ 18.9 µg/mL) and more than 125 µM, respectively.

Consider `O=C(NCCc1ccc(C(F)(F)F)cc1)c1c[nH]c2c([N+](=O)[O-])cc(C(F)(F)F)cc2c1=O`, for which the values for the MIC90 in series [1], in [2] and in series [3] were less than 0.244 µM, less than 0.244 µM and 0.9 µM, respectively. Besides, the CC50 at 20 h in series [4] was more than 20 µM. Moreover, in [5], the thermodynamic solubility at 24 h is less than 5 µM. The logD at 2 h in [6] was 4.4. Moreover, the remaining at 0.5 h in series [7] stood at 68%; in series [8], 68%; in series [9], 67%. For the same compound, the microsomal CLint in [10] was determined as 31.7 µL/min/mg; in series [11], 33.2 µL/min/mg; in [12], 33.3 µL/min/mg.

In the case of `O=C(NCc1cccc(Cl)c1)c1c[nH]c2c([N+](=O)[O-])cc(C(F)(F)F)cc2c1=O`, the MIC90 was more than 125 µM in [1] and 2.99 µM (≈ 1.27 µg/mL) in series [2].

Turning to `CCOC(=O)c1c[nH]c2c([N+](=O)[O-])cc(C(F)(F)F)cc2c1=O`, the MIC90 in series [1] and in series [2] was less than 0.244 µM each time.

For `O=c1c(Br)c[nH]c2c([N+](=O)[O-])cc(C(F)(F)F)cc12`, the values for the MIC90 in series [1] and in series [2] were 1.6 µM (≈ 0.539 µg/mL) and 16 µM (≈ 5.39 µg/mL), respectively.

As to `O=C(Nc1cccc(C(F)(F)F)c1)c1cnc2c([N+](=O)[O-])cc(C(F)(F)F)cc2c1Cl`, the MIC90 was 0.7 µM (≈ 0.325 µg/mL) in [1] and 31.2 µM (≈ 14.5 µg/mL) in series [2].

As for `O=C(NCCc1ccc(F)cc1)c1c[nH]c2c([N+](=O)[O-])cc(C(F)(F)F)cc2c1=O`, the MIC90 in series [1] was less than 0.244 µM; in series [2], 0.9 µM (≈ 0.381 µg/mL); in series [3], 2 µM. Also, in series [4], the CC50 at 20 h is more than 20 µM. The compound also yielded a solubility (thermodynamic) at 24 h in series [5] of less than 5 µM. In series [6], this compound gave a logP at 2 h of 4. The remaining at 0.5 h in series [7] was found to be 73%; in series [8], 75%; in series [9], 56%. The figures for the microsomal CLint in [10], in series [11] and in series [12] were 25.9 µL/min/mg, 23.4 µL/min/mg and 48.8 µL/min/mg, respectively.

Turning to `O=C(NCCc1ccc(Cl)cc1)c1c[nH]c2c([N+](=O)[O-])cc(C(F)(F)F)cc2c1=O`, the MIC90 was less than 0.244 µM in series [1], less than 0.244 µM in [2] and 1.9 µM in series [3]. In addition, the CC50 at 20 h in series [4] is more than 20 µM. In series [5], this compound came in with a thermodynamic solubility at 24 h of less than 5 µM. Moreover, the logD at 2 h in [6] turned out to be 4.3. For the same compound, the remaining at 0.5 h is 75% in series [7], 80% in series [8] and 76% in [9]. The microsomal CLint is 24.3 µL/min/mg in series [10], 18.4 µL/min/mg in [11] and 23 µL/min/mg in [12].

Turning to `NNC(=O)c1c[nH]c2c([N+](=O)[O-])cc(C(F)(F)F)cc2c1=O`, the MIC90 in series [1] and in series [2] was more than 125 µM in each case.

`O=C(NCc1ccc(F)cc1)c1c[nH]c2c([N+](=O)[O-])cc(C(F)(F)F)cc2c1=O`: the MIC90 in series [1] was more than 125 µM; in series [2] it was 8.1 µM (≈ 3.32 µg/mL).

Take `Cc1ccc(CCNC(=O)c2c[nH]c3c([N+](=O)[O-])cc(C(F)(F)F)cc3c2=O)cc1`: the results for the MIC90 in [1] and in series [2] were more than 125 µM and 0.244 µM (≈ 0.102 µg/mL), respectively.

Turning to `O=c1cc[nH]c2c([N+](=O)[O-])cc(C(F)(F)F)cc12`, the MIC90 in [1] stood at 62.5 µM (≈ 16.1 µg/mL); in [2], 16 µM (≈ 4.13 µg/mL).

Consider `O=C(NCc1ccc(Cl)cc1)c1c[nH]c2c([N+](=O)[O-])cc(C(F)(F)F)cc2c1=O`, for which the MIC90 in series [1] was more than 125 µM; in [2], 7.4 µM (≈ 3.15 µg/mL).

Regarding `O=C(NCc1ccc(F)c(F)c1)c1c[nH]c2c([N+](=O)[O-])cc(C(F)(F)F)cc2c1=O`, the MIC90 in series [1] came to 7 µM (≈ 2.99 µg/mL); in series [2] it was 31.3 µM (≈ 13.4 µg/mL).

With `O=C(NCc1ccccc1Cl)c1c[nH]c2c([N+](=O)[O-])cc(C(F)(F)F)cc2c1=O`, the MIC90 in [1] was found to be 0.5 µM (≈ 0.213 µg/mL); in series [2], 0.8 µM (≈ 0.341 µg/mL).

With `O=C(NCc1cccc(F)c1)c1c[nH]c2c([N+](=O)[O-])cc(C(F)(F)F)cc2c1=O`, the MIC90 in [1] is 0.5 µM (≈ 0.205 µg/mL); in [2], 3 µM (≈ 1.23 µg/mL).

With `Cc1cccc(CNC(=O)c2c[nH]c3c([N+](=O)[O-])cc(C(F)(F)F)cc3c2=O)c1`, the MIC90 is less than 0.244 µM in series [1] and 2.9 µM (≈ 1.18 µg/mL) in series [2].

Regarding `NNC(=O)c1ccncc1` [ISONIAZID], the MIC90 in series [3] was 3.5 µM.

`COc1c(N2C[C@@H]3CCCN[C@@H]3C2)c(F)cc2c(=O)c(C(=O)O)cn(C3CC3)c12` [MOXIFLOXACIN]: the MIC90 in series [3] was determined as 0.1 µM.

Consider `CO[C@H]1/C=C/O[C@@]2(C)Oc3c(C)c(O)c4c(O)c(c(/C=N/N5CCN(C)CC5)c(O)c4c3C2=O)NC(=O)/C(C)=C\C=C\[C@H](C)[C@H](O)[C@@H](C)[C@@H](O)[C@@H](C)[C@H](OC(C)=O)[C@@H]1C` [RIFAMPIN], for which the MIC90 in series [1] and in series [2] was 0.01 µM (≈ 0.00823 µg/mL) in each case.
